# Bioassay records (PubChem BioAssay)
# TAAR1 antagonist – human TAAR1 antagonists, primary screen, Fluo-8 calcium fluorescence, CHO RD-HGA16 cells; inhibition, % at 3 µM; AID 624466, 2012; antagonist; Trace amine-associated receptor 1 (Homo sapiens), Q96RJ0; 1.5% of 360,000 active;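 active = inhibition above a per-plate cutoff, the mean inhibition of test compounds on that plate plus 3 SD, cut at about 49% in these data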;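 also: 0% = DMSO plus EC80 beta-PEA response and 100% = DMSO alone without agonist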
# Target sequence (Q96RJ0 whole entry, looked up): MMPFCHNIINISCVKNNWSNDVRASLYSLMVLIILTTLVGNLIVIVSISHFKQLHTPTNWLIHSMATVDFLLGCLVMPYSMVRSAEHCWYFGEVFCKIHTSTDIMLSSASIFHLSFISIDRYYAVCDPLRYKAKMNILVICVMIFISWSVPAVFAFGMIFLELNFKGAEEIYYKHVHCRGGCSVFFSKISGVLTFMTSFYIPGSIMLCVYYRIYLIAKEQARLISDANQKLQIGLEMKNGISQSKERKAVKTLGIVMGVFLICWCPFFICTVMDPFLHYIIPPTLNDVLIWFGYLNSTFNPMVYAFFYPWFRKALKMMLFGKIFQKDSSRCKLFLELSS
#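 Assay system: RD-HGA16 CHO cells with stable hTAAR1 and Gα16 / Reagent: EC80 β-phenethylamine stimulus / Doses: 3 µM, single point / Timing: dye loading 75 min at 37 °C, then 30 min room temperature / Measured by: Fluo-8 intracellular calcium dye fluorescence, real-time kinetic reads / Controls: vehicle wells and EC80 agonist wells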
# OX1R antag-1 – OX1R (HCRTR1) antagonists, primary screen, fluorescence, CHO/OX1R cells, Fluo-8 calcium, orexin A; Fluo-8 calcium fluorescence; inhibition, % at 5 µM; 0.43% of 330,000 active;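 active = inhibition above its plate's threshold, mean inhibition of all tested compounds on the plate plus 3 SD, cut at about 37% in these data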;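 also: 0% = orexin A challenge wells and 100% = SB-334867-A antagonist wells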
# OX1R antag-2 – antagonists of human orexin 1 receptor (OX1R); 1.8% of 330,000 active; AID 485270, 2010; Orexin/Hypocretin receptor type 1 (Homo sapiens), O43613; OX1R-expressing cells, FRET antagonist read-out; inhibition, % at 6.6 µM; in the data active = inhibition mostly above about 38%, no sharp cut-off; inactive = mostly below about 40%;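 also: 0% = agonist challenge alone and 100% = reference antagonist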
# TAAR1 ag – human TAAR1 agonists, primary screen, Fluo-8 calcium fluorescence, CHO RD-HGA16 cells. Trace amine-associated receptor 1 (Homo sapiens), Q96RJ0. activation, % at 3 µM. vehicle wells 0%, saturating PEA agonist 100%. 0.99% of 360,000 active;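 active = activation above the mean activation of all test compounds in the run plus 3 SD, cut at about 38% in these data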
#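 Repeats: no replicates (n 1) | Material: CHO-derived RD-HGA16 cells with stable Gα16 and human TAAR1 | Technique: Kinetic Fluo-8 calcium fluorescence | Schedule: 17-24 h seeding, 75 min 37 °C dye, 30 min RT | Evaluation: % activation from peak over basal fluorescence ratio, DMSO-to-PEA scaled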
# CHO parental Ca – ATP-evoked calcium signal inhibitors, parental CHO, primary screen, counter-screen for OX1R antagonist project, cell-based, fluorescence, Fluo-8 calcium dye. 0.63% of 330,000 active. parental CHO-K1, ATP-induced calcium, Fluo-8 fluorescence. AID 463079, 2010. inhibition, % at 5.6 µM;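 active = inhibition above that plate's mean sample inhibition plus 3 SD, cut at about 26% in these data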;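 also: 0% = ATP-challenged DMSO wells and 100% = DMSO wells without ATP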
#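 Assay system: parental CHO cells; Read-out basis: percent inhibition of ATP-evoked calcium rise, normalized to controls; Benchmarks: ATP and no-ATP DMSO wells; Compound dosing: single nominal dose of 5.6 µM per compound; Signal: Fluo-8 calcium dye fluorescence; Also added: ATP as calcium-mobilizing challenge; Repeats: singlicate.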
# TAAR1 ag confirm – human TAAR1 agonists, retest of hits, confirmation, Fluo-8 calcium fluorescence, CHO RD-HGA16 cells; shares compounds with TAAR1 ag; 82% of 2,400 active; scaled: DMSO 0%, maximal phenethylamine 100%; activation, % at 3 µM;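 active = activation above a cutoff set at the run's mean compound activation plus 3 SD, cut at about 39% in these data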
# Ga16 ag counter – nonselective calcium mobilization agonists, CHO-Ga16 cells, counter-screen for hTAAR1 agonist project, cell-based, fluorescence, CHO-Ga16 parental line; Fluo-8 calcium fluorescence; normalized to maximal ATP response, DMSO zero; shares compounds with TAAR1 ag; AID 651787, 2012; 50% of 2,400 active; activation, % at 3 µM;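 active = activation above the run cutoff, the mean activation over all tested wells plus 3 SD, cut at about 12% in these data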;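 also: 0% = DMSO wells and 100% = maximal ATP response on the peak over basal ratio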
# TAAR1 desensitize – TAAR1 desensitization by agonist hits, confirmation, counter-screen for TAAR1 agonist project, cell-based, fluorescence, tachyphylaxis; shares compounds with TAAR1 ag; CHO RD-HGA16 hTAAR1, Fluo-8 calcium, beta-PEA response inhibition; inhibition, % at 3 µM; 46% of 2,400 active; AID 651951, 2012;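 active = inhibition above the run cutoff, the mean inhibition of all test compounds plus 3 SD, cut at about 49% in these data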;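 also: beta-PEA stimulus applied at its EC80; loss of beta-PEA calcium signal after compound pretreatment read as receptor desensitization; 0% = DMSO with beta-PEA at EC80 and 100% = DMSO alone without agonist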
# Ga16 antag count – inhibition of ATP-evoked calcium response in CHO-Ga16 cells, counter-screen for TAAR1 agonist project, cell-based, fluorescence; shares compounds with TAAR1 ag; CHO-Ga16 ATP-induced calcium, Fluo-8 fluorescence; inhibition, % at 3 µM; 39% of 2,400 active;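 active = inhibition above the plate's mean compound inhibition plus 3 SD, computed per plate, cut at about 22% in these data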;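 also: 0% = EC80 ATP with DMSO and 100% = DMSO wells without ATP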
# An asterisk follows results filed as active; · = not tested or not shown. Sampled rows, rich in hits. Any-hit rate of the full collection: about 4%.
SMILES,TAAR1 antagonist,OX1R antag-1,OX1R antag-2,TAAR1 ag,CHO parental Ca,TAAR1 ag confirm,Ga16 ag counter,TAAR1 desensitize,Ga16 antag count
Oc1cc2c(c(Cl)c1O)CCNCC2c1ccccc1 (stereo not given),-10,2,12,44*,6,73*,3,57*,10
Cc1ccc(N2C(=O)c3cccc4cccc(c34)C2=O)cc1,-8,-1,15,7,2,·,·,·,·
Cc1cc(OCC(=O)NNC(=S)NC(=O)c2cccs2)ccc1Cl,65*,·,·,103*,·,77*,76*,58*,54*
CC(=O)[C@@]1(O)CC[C@H]2[C@@H]3CCC4=CC(=O)CC[C@]4(C)[C@H]3[C@@H](O)C[C@@]21C,-22,1,12,2,-6,·,·,·,·
CCOc1ccccc1NC(=O)C(=O)N/N=C/c1cc(Br)ccc1O,8,-29,19,-1,-20,·,·,·,·
CN(C)c1ccc(S(=O)(=O)NCC(=O)NCc2ccccc2)cc1[N+](=O)[O-],48,-24,11,79*,-21,12,4,0,-6
O=c1oc2cc(O)ccc2cc1-c1nc2c(s1)CCc1ccccc1-2,47,50*,17,59*,50*,176*,164*,84*,84*
